Laboratory results reported in ChEMBL document CHEMBL1811772, “Identification of ostruthin from Peucedanum ostruthium rhizomes as an inhibitor of vascular smooth muscle cell proliferation” (J Nat Prod, 2011).
The source made the active and inactive calls. The rule behind the calls is not given here.

Columns and labels:
VSMC = assay: Antiproliferative activity against serum-stimulated primary rat aortic VSMC at 30 uM after 30 mins by resazurin conversion assay; type: functional, tissue-based; conditions: Aorta
Procedure, shortened: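 Primary rat aortic VSMC were serum-starved 24 h, pretreated 30 min with 30 μM sample or 0.1% DMSO vehicle, and stimulated 48 h with 10% calf serum. Resazurin (10 μg/mL, 2 h) conversion was read as fluorescence at ex 535/em 580 nm and expressed as fold over unstimulated vehicle cells. Mean ± SD, n = 3, ANOVA/Tukey.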

A10 = assay: Antiproliferative activity against rat A10; type: functional, cell-based
[1] = Cytotoxicity against primary rat aortic VSMC as cell viability at 30 uM by trypan blue exclusion assay (reference value: 98+/-2%); type: cell-based; conditions: primary rat aortic vascular smooth muscle cells (VSMC), read-out: Activity
[2] = Antiproliferative activity against serum-stimulated primary rat aortic VSMC after 30 mins by resazurin conversion assay; type: functional, tissue-based; conditions: Aorta
Procedure, shortened: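 Sprague–Dawley rat thoracic aorta VSMC were seeded at 1 × 10^4 cells/well, serum-starved 24 h, pretreated 30 min with sample or vehicle (final DMSO 0.1%), then stimulated 48 h with 10% calf serum. They were then washed and given 10 μg/mL resazurin for 2 h, with fluorescence read at ex 535/em 580 nm. Signals were normalized to unstimulated vehicle cells. IC50 was obtained by nonlinear regression; mean ± SD from ≥3 independent experiments.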

[3] = Antiproliferative activity in primary rat aortic VSMC assessed as inhibition of serum-induced DNA synthesis pretreated 30 mins prior serum addition measured after 20 hrs by BrdU incorporation assay; conditions: Aorta

| SMILES | Activity (VSMC) | other results |
| --- | --- | --- |
| C/C=C(/C)C(=O)O[C@H](COc1c2ccoc2cc2oc(=O)ccc12)C(C)(C)O | inactive | – |
| CC(C)(O)[C@H](O)COc1c2ccoc2cc2oc(=O)ccc12 | inactive | – |
| CC(C)=CCOc1c2ccoc2cc2oc(=O)ccc12 | inactive | – |
| CC(C)=CCOc1c2occc2cc2ccc(=O)oc12 | inactive | – |
| CC1(C)O[C@H]1COc1c2ccoc2cc2oc(=O)ccc12 | inactive | – |
| COc1ccc2ccc(=O)oc2c1CC=C(C)C [OSTHOLE] | inactive | IC50 (A10): 13.6 µM |
| CC(C)=CCC/C(C)=C/Cc1cc2ccc(=O)oc2cc1O [OSTRUTHIN] | Active | viability at 30 µM [1]: 92%; IC50 [2]: 11 µM; IC50 [3]: 17 µM |
